# Assay outcomes (PubChem)
# An excerpt weighted towards active compounds, which were near 1.9% of everything screened.
# CHRM4 antagonist: human M4 muscarinic receptor antagonists, primary screen, CHO cells, Fluo-8 calcium fluorescence | Muscarinic acetylcholine receptor M4 (Homo sapiens), P08173 | CHO-hM4 cells, ACh EC80 | inhibition, % at 3 µM | hit rate 0.73% among 360,000;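 active means inhibition above its plate's cutoff, the mean inhibition of sample wells plus 3 SD, cut at about 27% in these data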;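 further: 0% = acetylcholine EC80 with DMSO and 100% = DMSO without agonist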
# M5 PAM: human M5 muscarinic receptor positive allosteric modulators, primary screen, CHO-K1 cells, Fluo-8 calcium fluorescence; Muscarinic acetylcholine receptor M5 (Homo sapiens), P08912; CHO-K1 hM5, ACh EC20 PAM; 0% = ACh EC20, 100% = ACh EC100; activation, % at 3 µM; hit rate 0.3% among 360,000; AID 624038, 2012;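 active means activation above the run cutoff, the mean activation of all test compounds plus 3 SD, cut at about 18% in these data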
# Target sequence (P08912 whole entry, looked up): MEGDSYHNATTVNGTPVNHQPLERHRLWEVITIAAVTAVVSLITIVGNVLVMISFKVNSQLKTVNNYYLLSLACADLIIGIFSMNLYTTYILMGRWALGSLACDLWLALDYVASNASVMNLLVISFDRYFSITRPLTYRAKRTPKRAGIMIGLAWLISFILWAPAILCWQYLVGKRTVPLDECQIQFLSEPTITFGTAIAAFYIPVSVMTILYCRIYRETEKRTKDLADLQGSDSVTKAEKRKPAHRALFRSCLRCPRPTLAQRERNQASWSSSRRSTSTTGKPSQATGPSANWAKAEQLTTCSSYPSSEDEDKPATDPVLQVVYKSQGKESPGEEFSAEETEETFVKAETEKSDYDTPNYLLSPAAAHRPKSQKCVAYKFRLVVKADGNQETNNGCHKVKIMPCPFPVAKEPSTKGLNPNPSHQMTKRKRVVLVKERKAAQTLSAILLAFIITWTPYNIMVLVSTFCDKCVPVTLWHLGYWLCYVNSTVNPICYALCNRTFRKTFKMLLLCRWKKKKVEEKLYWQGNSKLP
#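 system = human M5 receptor in CHO-K1 cells | reagent = EC20 acetylcholine as agonist stimulus | compound dosing = single-point, 3 µM nominal | incubation = Fluo-8 loading 80 min at 37 °C plus 30 min room temperature | detection = Fluo-8 calcium dye fluorescence, kinetic read | benchmarks = low control EC20 acetylcholine (0%), high control EC100 acetylcholine (100%)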
# M4 PAM: human M4 muscarinic receptor positive allosteric modulators, primary screen, CHO-K1 cells, Fluo-8 calcium fluorescence; AID 624126, 2012; CHO-K1 hM4/Gqi5, ACh EC20; 0% = ACh EC20, 100% = maximal ACh; activation, % at 3 µM; hit rate 0.4% among 360,000;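 active means activation above its plate's cutoff, the mean activation of sample wells plus 3 SD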
# CHRM5 agonist: human M5 muscarinic receptor agonists, primary screen, CHO-K1 cells, Fluo-8 calcium fluorescence. Muscarinic acetylcholine receptor M5 (Homo sapiens), P08912. CHO-K1 hM5 cells; 0% DMSO wells, 100% maximal acetylcholine response. activation, % at 3 µM. hit rate 0.19% among 360,000;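 active means activation above the run's mean over test compounds plus 3 SD, cut at about 23% in these data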;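 further: signal is peak over basal fluorescence ratio across the kinetic read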
# M5 antag: human M5 muscarinic receptor antagonists, primary screen, CHO cells, Fluo-8 calcium fluorescence; Muscarinic acetylcholine receptor M5 (Homo sapiens), P08912; CHO-hM5 cells, ACh EC80; inhibition, % at 3 µM; hit rate 0.59% among 360,000; AID 624040, 2012;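 active means inhibition above a per-plate cutoff, the mean of that plate's test compounds plus 3 SD, cut at about 27% in these data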;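 further: 0% = acetylcholine EC80 with DMSO and 100% = DMSO without agonist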
# CHRM4 agonist: human M4 muscarinic receptor agonists, primary screen, CHO-K1 cells, Fluo-8 calcium fluorescence. AID 624127, 2012. activation, % at 3 µM. Muscarinic acetylcholine receptor M4 (Homo sapiens), P08173. hit rate 0.14% among 360,000. CHO-K1 hM4/Gqi5; vehicle 0%, full acetylcholine response 100%;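 active means activation above the run mean over all test wells plus 3 SD, cut at about 32% in these data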;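 further: peak over basal fluorescence ratio per well then scaled between controls; 0% = DMSO wells and 100% = acetylcholine at EC100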
# The depositor's hits bear a star.
SMILES,CHRM4 antagonist,M5 PAM,M4 PAM,CHRM5 agonist,M5 antag,CHRM4 agonist
CCCOc1ccc(F)cc1-c1cc(C(=O)NCCOC)[nH]n1,-1,6,3,2,16,1
COc1ccccc1NC(=O)C1=C(C)NC(=O)NC1c1ccc(C)cc1 (stereo not drawn),32*,-6,-13,-3,1,0
O=C(c1ccco1)N1CCN(Cc2cc(=O)c(OCc3ccc([N+](=O)[O-])cc3)co2)CC1,31*,3,-7,-2,7,0
Cc1c(C(=O)NNC(=O)c2ccccc2O)oc2ccccc12,-19,-7,5,-1,4,1
Cc1ccc(C)c(OCCC(=O)N2CCN(S(=O)(=O)c3ccc([N+](=O)[O-])cc3)CC2)c1,-1,-2,6,-1,17,2
O=S(=O)(c1cc(Br)ccc1Br)N1CCCCCC1,-39,-1,2,-4,1,-3
O=C(c1ccc2c(c1)OCCO2)N1CCCCC1,0,3,27*,1,-2,1
COc1ccc(CNC(=O)c2cn(Cc3ccc(OC(C)=O)cc3)c(=O)s2)cc1,-9,-4,4,12,-1,9
COCCn1c(SCC(=O)NCc2ccccc2)nnc1-c1ccco1,-17,2,18*,-2,3,0
CC(=O)NC1C(=O)N=C(SCC(=O)Nc2ccc(C(F)(F)F)cc2Cl)NC1=O (stereo not drawn),5,9,1,3,2,1
CC1(C)C(=S)N(Cc2ccccc2)c2ccccc21,-5,-1,-4,-2,8,-1
COCC1CCN(C(=O)CC2C(=O)NCCN2Cc2cccc(Oc3ccccc3)c2)CC1 (stereo not drawn),-6,-3,2,1,6,2
CS(=O)(=O)c1ccc(NS(=O)(=O)c2ccc(Cl)c(C(=O)NCc3ccco3)c2)cc1,-39,-3,24*,1,-1,0
O=C(NC(=S)NN1CCCCC1c1cccnc1)c1ccc(Cl)cc1Cl (stereo not drawn),-11,22*,2,2,-14,0
CC1(C(=O)Nc2ccc3c(c2)OCO3)CCN1C(=O)Cc1ccc(-c2ccccc2)cc1 (stereo not drawn),27*,-15,-8,9,31*,13
COc1cccc(OC2(C)CCN(Cc3ccc(-c4ccccn4)cc3)C2)c1 (stereo not drawn),6,-8,-10,-2,4,4
O=C(Nc1ccc2c(c1)OCCO2)c1ccccc1,29*,-10,-14,1,16,21
COc1ccc(C2c3c(ncn(CCCO)c3=N)Oc3ccc4ccccc4c32)cc1 (stereo not drawn),0,-10,-9,-4,7,19
Cc1cccc(C(=O)NC(=S)NNC(=O)c2cccs2)c1,15,-8,-8,6,11,6
C#CCOCCOCCOCCNc1nc(N2CCN(C(=O)CCCCCCCCCCNC(=O)Cn3cc(CCCCCN)nn3)CC2)nc(N2CCN(C(=O)CCCCCCCCCCNC(=O)Cn3cc(CCCCCN)nn3)CC2)n1,23,-1,-17,-10,12,2
CC(Sc1nnc(C2CC2)n1-c1ccccc1)C(=O)N1CCNC1=O (stereo not drawn),-11,-4,23*,3,3,0
CCCCNC(=O)c1sc(=S)n2c1[nH]c(=O)c1ccc(C(=O)NCCc3ccc(OC)c(OC)c3)cc12,4,25*,15,2,-27,0
C#Cc1cccc(Nc2nc(NCc3ccccc3OC)nc3ccsc23)c1,30*,-17,-10,3,36*,14
CC(O)CN1C(=O)C(CC(=O)Nc2ccc(Cl)cc2)SC1=Nc1ccccc1 (stereo not drawn),6,-6,-2,-2,10,12
FC(F)(F)c1cccc(NC(=S)NC(c2ccccc2)c2ccccc2)c1,12,-19,-18,2,27*,14
SMILES,CHRM4 antagonist,M5 PAM,M4 PAM,CHRM5 agonist,M5 antag,CHRM4 agonist
COCCN1CCC(CNCc2cn(-c3cc(C)ccc3C)nc2-c2ccccc2)C1 (stereo not drawn),8,-5,-3,-5,7,2
CC(=O)c1cccc(CN(C)CC2CCCN(CCc3ccccc3C)C2)c1 (stereo not drawn),88*,-33,-16,-23,81*,2
CCn1c2ccccc2c2nnc(SCCN3CCCCC3)nc21,28*,2,-15,-15,6,1
O=C(NC1CC1)C1CCN(S(=O)(=O)c2ccc(Cl)c([N+](=O)[O-])c2)CC1,-6,-1,2,-1,-2,2
O=C(CSc1ccc2ccccc2n1)NCCC1=CCCCC1,-12,-13,-6,-8,30*,-2
O=Cc1ccccc1OCCOc1ccccc1C=O,27*,-21,-11,-5,21,1
Cc1ccc(C(c2sc3nc(C)nn3c2O)N2CCN(CCO)CC2)cc1 (stereo not drawn),4,4,7,2,-2,0
CCOC(=O)c1sc(NC(=O)C2CC(=O)N(c3ccc(C)cc3)C2)nc1C (stereo not drawn),6,5,-7,-2,1,1
Cc1ccc(NS(=O)(=O)c2c(C)[nH]c(C)c2C(=O)N2CCCCC2)cc1C,-14,-4,10,-5,6,2
O=C(NCc1cccnc1)/C(=C/c1ccc(-c2ccc(Cl)cc2)o1)S(=O)(=O)c1ccccc1,28*,-3,-20,3,-1,9
CCOC(=O)c1sc(NS(=O)(=O)c2ccccc2)nc1C,-2,-3,4,1,-1,1
O=C(c1ccccc1)c1ccc2nc(-c3ccc(NC(=O)c4ccccc4Br)cc3)[nH]c2c1,28*,-11,-22,1,12,7
COc1ccc(S(=O)(=O)N2CCSCC2)cc1C(N)=O,-6,7,14*,-2,-6,2
COC(=O)/C=C/COc1ccccc1[N+](=O)[O-],-5,7,18*,-2,-1,0
O=C(c1ccc(S(=O)(=O)N2CCCCCC2)cc1)N1CCN(c2ccccc2)CC1,-7,-4,0,-3,28*,0
COc1ccc(CCn2cc(C#N)c(=O)[nH]c2=O)cc1OC,-5,-14,-2,-2,18,2
COCCOC(=O)c1c(N)n(CCCN2CCOCC2)c2nc3ccccc3nc12,10,19*,10,4,-6,1
COc1cc(C(O)c2nc(-c3cccc(C(C)C)c3)cs2)ccc1F (stereo not drawn),11,-7,-3,0,8,2
CCCS(=O)(=O)NC(=O)C1(C)CCN(C(=O)c2cc(F)cc(F)c2)C1 (stereo not drawn),-6,-2,7,0,3,1
